Data: ChEMBL document CHEMBL1208689, “5-Lipoxygenase-activating protein inhibitors. Part 3: 3-{3-tert-Butylsulfanyl-1-[4-(5-methoxy-pyrimidin-2-yl)-benzyl]-5-(5-methyl-pyridin-2-ylmethoxy)-1H-indol-2-yl]-2,2-dimethyl-propionic acid (AM643)-A potent FLAP inhibitor suitable for topical administration” (Bioorg Med Chem Lett, 2010)
pIC50: −log10 of the molar value. Active and inactive are the calls of the source. The calls are words filed in the database; no cut-off is given here.

What was measured:
Mus musculus [1] = assay: Inhibition of arachidonic acid-induced LTB4 production in topically dosed mouse at 0.1%; format: functional
Procedure, shortened: (§1)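 AA (4 mg/ear in ethanol) applied topically to mouse ear, compound applied topically at 0.01% or 0.1%. After 30 min, 6 mm ear punches weighed and assayed for CysLTs and LTB4. n = 3/group; means ± SEM; ANOVA with Dunnett's post hoc test, or t-test, versus vehicle.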

Mus musculus [2] = assay: Inhibition of arachidonic acid-induced ear edema in mouse at 30 mg/kg, po administered 4 hrs before arachidonic acid challenge; format: functional
Procedure, shortened: (§2)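 Mice given 30 mg/kg orally in 0.5% methocel 4 h before AA (4 mg in 40 µL ethanol) on one ear, ethanol alone on the other. After 30 min, 6 mm punches weighed and assayed for LTB4 and CysLTs. n = 3/group; means ± SEM; two-tailed t-test versus vehicle.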

Rattus norvegicus [3] = assay: Skin irritant activity in abraded rat skin model at 10 mg/mL (2 mL), topical after 72 hrs; settings: in vivo
Blood [4] = assay: Inhibition of […]-induced LTB4 synthesis in human whole blood after 5 hrs; format: functional, tissue-based
Mus musculus [5] = assay: Inhibition of arachidonic acid-induced cysteinyl leukotriene production in mouse ear at 30 mg/kg, po administered 4 hrs before arachidonic acid challenge; format: functional; procedure, shortened: as §2
[6] = Inhibition of […]-induced LTB4 synthesis in human leukocytes; format: functional, cell-based; settings: Leukocyte
Procedure, shortened: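 Human leukocytes stimulated with calcium ionophore […]; LTB4 synthesis measured; IC50.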

[7] = Solubility of the compound in water; format: physicochemical; settings: buffer
Mus musculus [8] = assay: Inhibition of arachidonic acid-induced LTB4 production in topically dosed mouse at 1 to 10%; format: functional, organism-based
Mus musculus [9] = assay: Inhibition of arachidonic acid-induced cysteinyl leukotriene production in topically dosed mouse at 0.1%; format: functional; procedure, shortened: as §1
[10] = biological target: T1, Arachidonate 5-lipoxygenase-activating protein (Homo sapiens, UniProt P20292); assay: Binding affinity to FLAP in human PMN by radioligand displacement assay
T1 sequence (P20292 whole entry): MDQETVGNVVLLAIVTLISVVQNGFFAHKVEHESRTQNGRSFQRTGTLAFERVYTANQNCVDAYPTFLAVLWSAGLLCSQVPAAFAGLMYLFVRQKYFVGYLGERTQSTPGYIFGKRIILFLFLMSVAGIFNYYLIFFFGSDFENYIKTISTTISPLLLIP
Procedure, shortened: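 Tritiated-ligand displacement from FLAP-containing membranes; IC50, n = 6.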

Mus musculus [11] = assay: Inhibition of arachidonic acid-induced cysteinyl leukotriene production in topically dosed mouse at 1 to 10%; format: functional, organism-based
Blood [12] = assay: Inhibition of […]-induced LTB4 synthesis in rat whole blood after 15 mins; format: functional, tissue-based; settings: 0.25 h
Cytochrome P450 2D6 = Cytochrome P450 2D6 (Homo sapiens, UniProt P10635); assay: Inhibition of CYP2D6; format: ADME
Chain of Cytochrome P450 2D6 (P10635 whole entry): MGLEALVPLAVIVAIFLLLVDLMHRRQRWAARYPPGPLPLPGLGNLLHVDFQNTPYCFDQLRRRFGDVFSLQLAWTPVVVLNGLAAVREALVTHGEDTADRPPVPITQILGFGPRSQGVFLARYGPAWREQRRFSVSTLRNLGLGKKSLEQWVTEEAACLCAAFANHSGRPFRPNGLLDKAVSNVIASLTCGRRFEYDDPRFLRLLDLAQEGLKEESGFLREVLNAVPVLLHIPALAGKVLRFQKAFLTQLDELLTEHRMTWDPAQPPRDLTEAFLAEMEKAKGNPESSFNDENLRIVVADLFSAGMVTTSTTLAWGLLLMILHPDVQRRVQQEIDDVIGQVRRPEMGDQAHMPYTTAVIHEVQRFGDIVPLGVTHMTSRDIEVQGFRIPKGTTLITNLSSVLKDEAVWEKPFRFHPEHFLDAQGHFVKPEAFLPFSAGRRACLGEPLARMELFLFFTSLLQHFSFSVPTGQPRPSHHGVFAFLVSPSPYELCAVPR

[13] = Drug level in mouse plasma at 30 mg/kg, po after 4.5 hrs; settings: read-out: Drug uptake
Cytochrome P450 3A4 = Cytochrome P450 3A4 (Homo sapiens, UniProt P08684); assay: Inhibition of CYP3A4; format: ADME
Chain of Cytochrome P450 3A4 (P08684 whole entry): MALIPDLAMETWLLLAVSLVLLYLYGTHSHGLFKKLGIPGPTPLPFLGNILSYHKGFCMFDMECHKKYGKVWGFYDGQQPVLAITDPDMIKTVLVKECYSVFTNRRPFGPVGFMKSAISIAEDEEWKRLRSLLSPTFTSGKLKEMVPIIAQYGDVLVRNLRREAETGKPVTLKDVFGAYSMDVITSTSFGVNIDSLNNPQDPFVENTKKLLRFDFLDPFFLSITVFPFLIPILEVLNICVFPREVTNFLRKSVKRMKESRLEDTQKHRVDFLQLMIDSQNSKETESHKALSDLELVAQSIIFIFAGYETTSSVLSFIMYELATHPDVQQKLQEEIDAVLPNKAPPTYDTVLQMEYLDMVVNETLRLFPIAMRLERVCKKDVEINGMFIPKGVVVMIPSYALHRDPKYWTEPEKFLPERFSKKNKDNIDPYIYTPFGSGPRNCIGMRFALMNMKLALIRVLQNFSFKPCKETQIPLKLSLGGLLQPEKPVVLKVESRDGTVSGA

Blood [14] = assay: Inhibition of […]-induced LTB4 synthesis in human whole blood after 15 mins; format: functional, tissue-based; settings: 0.25 h
Rattus norvegicus [15] = assay: Skin irritant activity in abraded rat skin model at 10 mg/mL (2 mL), topical after 72 hrs; settings: in vivo; remark: listed apart in the source
Blood [16] = assay: Inhibition of […]-induced LTB4 synthesis in rat whole blood after 4 hrs; format: functional, tissue-based
Mus musculus [17] = assay: Inhibition of arachidonic acid-induced ear edema in topically dosed mouse at 0.1%; format: functional; procedure, shortened: as §1
[18] = Solubility of the compound in propylene glycol; format: physicochemical
[19] = Terminal half life in rat at 1 mg/kg, iv; format: ADME, organism-based; set-up: dose 1 mg/kg, route intravenous; settings: in vivo, read-out: beta t1/2 (converted)
Procedure, shortened: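 Rat given 1 mg/kg intravenously in 10% EtOH/40% PEG400/50% water; plasma concentration–time profile used for terminal half-life.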

[20] = biological target: Prostaglandin G/H synthase 1 (Homo sapiens, UniProt P23219); assay: Inhibition of COX1
Chain of Prostaglandin G/H synthase 1 (P23219 whole entry): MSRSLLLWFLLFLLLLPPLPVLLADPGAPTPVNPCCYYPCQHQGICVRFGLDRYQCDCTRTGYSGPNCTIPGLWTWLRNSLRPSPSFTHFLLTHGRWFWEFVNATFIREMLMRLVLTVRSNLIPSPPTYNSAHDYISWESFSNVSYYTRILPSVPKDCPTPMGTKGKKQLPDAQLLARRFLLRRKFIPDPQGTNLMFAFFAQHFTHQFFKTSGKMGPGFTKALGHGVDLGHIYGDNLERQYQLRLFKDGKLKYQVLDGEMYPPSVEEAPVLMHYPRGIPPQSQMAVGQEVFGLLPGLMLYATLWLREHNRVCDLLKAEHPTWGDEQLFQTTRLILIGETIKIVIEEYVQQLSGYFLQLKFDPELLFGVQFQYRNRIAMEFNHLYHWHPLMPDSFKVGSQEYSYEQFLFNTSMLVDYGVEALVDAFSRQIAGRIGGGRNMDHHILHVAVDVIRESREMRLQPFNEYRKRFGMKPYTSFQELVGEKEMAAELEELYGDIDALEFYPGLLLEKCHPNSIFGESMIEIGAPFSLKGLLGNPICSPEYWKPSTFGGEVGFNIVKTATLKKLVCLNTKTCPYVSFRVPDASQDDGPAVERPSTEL

Mus musculus [21] = assay: Inhibition of arachidonic acid-induced LTB4 production in topically dosed mouse ear; format: functional, organism-based; procedure, shortened: as §1
[22] = biological target: T2, Prostaglandin G/H synthase 2 (Homo sapiens, UniProt P35354); assay: Inhibition of COX2
T2 sequence (P35354 whole entry): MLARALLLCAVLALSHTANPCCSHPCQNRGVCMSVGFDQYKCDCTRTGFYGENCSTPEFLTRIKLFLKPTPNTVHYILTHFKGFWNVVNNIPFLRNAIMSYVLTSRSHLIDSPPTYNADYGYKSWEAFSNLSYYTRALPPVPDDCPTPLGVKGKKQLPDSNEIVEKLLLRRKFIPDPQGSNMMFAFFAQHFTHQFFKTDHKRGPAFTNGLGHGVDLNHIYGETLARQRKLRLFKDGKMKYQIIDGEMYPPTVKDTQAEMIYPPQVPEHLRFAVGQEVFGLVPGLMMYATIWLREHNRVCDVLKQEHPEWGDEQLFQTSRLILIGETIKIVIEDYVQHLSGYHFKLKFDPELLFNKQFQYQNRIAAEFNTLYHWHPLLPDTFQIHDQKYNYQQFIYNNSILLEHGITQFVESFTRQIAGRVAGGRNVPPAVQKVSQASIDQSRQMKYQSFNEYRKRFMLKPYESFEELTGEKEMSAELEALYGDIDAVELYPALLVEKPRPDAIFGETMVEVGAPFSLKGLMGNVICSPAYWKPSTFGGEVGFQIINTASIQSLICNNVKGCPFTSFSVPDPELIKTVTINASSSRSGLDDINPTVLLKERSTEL

Blood [23] = assay: Inhibition of […]-induced LTB4 synthesis in mouse whole blood after 15 mins; format: functional, tissue-based; settings: 0.25 h
Mus musculus [24] = assay: Inhibition of arachidonic acid-induced cysteinyl leukotriene production in topically dosed mouse ear; format: functional, organism-based; procedure, shortened: as §1
Rattus norvegicus [25] = assay: Skin irritant activity in abraded rat skin model treated topically after 72 hrs; format: ADME, organism-based; settings: in vivo, topical_or_ocular
Procedure, shortened: (§3)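 Healthy male rats shaved and skin abraded; 2 mL of 10 mg/mL solution in topical vehicle applied over 20% of body area, occluded 24 h, site then cleaned. Draize scoring for erythema/edema and body weight followed over 72 h.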

Cytochrome P450 2C9 = Cytochrome P450 2C9 (Homo sapiens, UniProt P11712); assay: Inhibition of CYP2C9; format: ADME
Chain of Cytochrome P450 2C9 (P11712 whole entry): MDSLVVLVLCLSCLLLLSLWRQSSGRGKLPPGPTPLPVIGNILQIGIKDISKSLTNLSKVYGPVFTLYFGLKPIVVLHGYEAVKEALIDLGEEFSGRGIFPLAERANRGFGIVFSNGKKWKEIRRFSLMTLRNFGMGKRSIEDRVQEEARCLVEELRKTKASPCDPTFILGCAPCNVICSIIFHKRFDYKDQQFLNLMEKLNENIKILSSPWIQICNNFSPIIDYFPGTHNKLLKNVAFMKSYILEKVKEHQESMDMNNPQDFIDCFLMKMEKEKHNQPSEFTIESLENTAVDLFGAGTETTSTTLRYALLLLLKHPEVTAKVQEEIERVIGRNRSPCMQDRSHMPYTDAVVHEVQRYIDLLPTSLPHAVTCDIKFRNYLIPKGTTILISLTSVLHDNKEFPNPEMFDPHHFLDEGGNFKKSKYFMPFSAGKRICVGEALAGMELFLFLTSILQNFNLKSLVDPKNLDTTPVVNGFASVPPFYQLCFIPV

Mus musculus [26] = assay: Inhibition of arachidonic acid-induced ear edema in topically dosed mouse at 1 to 10%; format: functional, organism-based
Rattus norvegicus [27] = species on record: Rattus norvegicus; assay: Toxicity in rat assessed as change in body weight after 72 hrs; format: organism-based; settings: in vivo; procedure, shortened: as §3
[28] = Solubility of the compound in transcutol; format: physicochemical
Blood [29] = assay: Inhibition of […]-induced LTB4 synthesis in mouse whole blood after 4 hrs; format: functional, tissue-based
Mus musculus [30] = assay: Inhibition of arachidonic acid-induced LTB4 production in mouse ear at 30 mg/kg, po administered 4 hrs before arachidonic acid challenge; format: functional; procedure, shortened: as §2

pIC50 (Blood [4]): 7.09 | pIC50 [6]: 9.22 | solubility [7]: 10% | pIC50 [10]: 8.70 | pIC50 (Blood [12]): 7.11 | pIC50 (Cytochrome P450 2D6): < 4.52 | concentration at 4.5 h [13]: 1500 nM | pIC50 (Cytochrome P450 3A4): 5.06 | pIC50 (Blood [14]): 6.79 | pIC50 (Blood [16]): 7.96 | solubility [18]: 75% | half-life [19]: 2 h | pIC50 [20]: < 4.00 | pIC50 [22]: < 4.00 | pIC50 (Blood [23]): 7.59 | pIC50 (Cytochrome P450 2C9): 5.35 | solubility [28]: 15% | pIC50 (Blood [29]): 8.40
Compound: COc1cnc(-c2ccc(Cn3c(CC(C)(C)C(=O)[O-])c(SC(C)(C)C)c4cc(OCc5ccc(C)cn5)ccc43)cc2)nc1.[Na+]
inhibition (INH) (Mus musculus [1]): 55% | inhibition in vivo at 30 mg/kg (Mus musculus [2]): 65% | Activity (Rattus norvegicus [3]): Non-toxic | inhibition in vivo at 30 mg/kg (Mus musculus [5]): 57% | inhibition (Mus musculus [8]): inactive | inhibition (INH) (Mus musculus [9]): 37% | inhibition (Mus musculus [11]): inactive | Activity (Rattus norvegicus [15]): Non-toxic | inhibition (INH) (Mus musculus [17]): 61% | inhibition (Mus musculus [21]): Dose-dependent effect | inhibition (Mus musculus [24]): Dose-dependent effect | Activity (Rattus norvegicus [25]): Non-toxic | inhibition (Mus musculus [26]): inactive | Activity (Rattus norvegicus [27]): Non-toxic | inhibition in vivo at 30 mg/kg (Mus musculus [30]): 33%
